Data taken from article PMC11348603 (BMC Pharmacology & Toxicology, 2024).
Like-named read-outs stand apart in the source and are kept apart here.

Key:
[1] = Reported food effect study in Caucasian population; assay type: in vivo, healthy Caucasian subjects; conditions: average of the 40 mg and 120 mg group, observed data of ref 22
[2] = parameters: species or system healthy Caucasian subjects; conditions: Caucasian
In short: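 Monte Carlo simulation from the final Chinese-population model, with CL/F raised and relative bioavailability lowered per earlier published race covariate estimates. The 24 simulated Caucasian subjects had demographics matching a reported food-effect study.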

[3] = fractional difference of race, relative to Chinese model; cited from earlier work
[4] = Population pharmacokinetic analysis; assay type: in vivo, healthy Chinese adult volunteers
In short: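 Pooled plasma data from 128 subjects were fitted by SAEM with a two-compartment model: first-order elimination, two deposit absorption compartments, lag times. Parameters were log-normal with exponential IIV, and proportional, additive and combined residual errors were tested. Stepwise covariate search used p<0.05 forward and p<0.01 backward. Sex, age, WT and BMI were tested on CL/F and volume. Food (0 fasted, 1 fed) was tested on absorption parameters. Evaluation used AIC, OFV, GOF, VPC (1000 simulations) and NPDE.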

[5] = assay type: in vivo, healthy Chinese adult volunteers; conditions: for subjects whose concentration-time curves displayed multiple peaks: fasting state
In short: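 Two open-label BE studies in healthy Chinese adults, each giving one reference tablet dose (20 mg or 80 mg) with 240 mL water. Subjects either fasted ≥10 h pre-dose or ate a high-fat, high-calorie meal (800–1000 kcal) within 30 min of dosing. Blood was drawn from 30 min pre-dose to 48 h post-dose. Plasma was separated at 3000 rpm, stored at −70 °C, and assayed by LC-MS/MS. Cmax, tmax and AUCs came from non-compartmental analysis.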

[6] = cited from earlier work
[7] = humans, cited from earlier work
[8] = cited from earlier work; remark: listed apart in the source
[9] = cited from earlier work; remark: listed apart in the source
[10] = fasted, average of the 40 mg and 120 mg group

Question: For `Cc1nc(-c2ccc(OCC(C)C)c(C#N)c2)sc1C(=O)O` [febuxostat, 2-[3-cyano-4-(2-methylpropoxy)phenyl]-4-methylthiazole-5-carboxylic acid], which “fed/fasted ratio of observed mean AUC” value [1] is on record?
Answer: 0.83

Question: And the “fed/fasted ratio of observed mean Cmax” value [1]?
Answer: 0.60

Question: What about the “fed/fasted ratio of observed mean Tmax” value [1] of the same compound?
Answer: 1.87

Question: And the “predicted fed/fasted ratio of AUC” value ([2]; simulated)?
Answer: 1.02

Question: What about the “predicted fed/fasted ratio of Cmax” value ([2]; simulated) of the same compound?
Answer: 0.68

Question: What about the “predicted fed/fasted ratio of Tmax” value ([2]; simulated) of the same compound?
Answer: 1.53

Question: What about the “ratio of mean predicted and observed AUC” value [2, 10] of the same compound?
Answer: 0.92

Question: And the “ratio of mean predicted and observed Cmax” value [2, 10]?
Answer: 0.81

Question: And the “ratio of mean predicted and observed Tmax” value [2, 10]?
Answer: 1.41

Question: And the “ratio (predicted/observed) of AUC” value ([2]; fed state)?
Answer: 1.13

Question: What about the “ratio (predicted/observed) of Cmax” value ([2]; fed state) of the same compound?
Answer: 0.92

Question: And the “ratio (predicted/observed) of Tmax” value ([2]; fed state)?
Answer: 1.13

Question: And the “decrease of bioavailability applied for Caucasian subjects” value [3]?
Answer: 46%

Question: And the “estimated CL/F for healthy Chinese subjects” value ([4]; PopPK final model)?
Answer: 6.14 L/h

Question: And the “CL/F, final model estimate (RSE%)” value ([4]; apparent clearance)?
Answer: 6.14 (2.26) L∙h^−1

Question: And the “Vc/F, final model estimate (RSE%)” value ([4]; apparent distribution volume of central compartment)?
Answer: 10.38 (2.07) L

Question: And the “Vp/F, final model estimate (RSE%)” value ([4]; apparent distribution volume of peripheral compartment)?
Answer: 10.22 (3.21) L

Question: What about the “WT_Vc/F, final model estimate (RSE%)” value ([4]; covariate coefficient of body weight on Vc/F) of the same compound?
Answer: 0.58 (27.9)

Question: What about the “WT_Vp/F, final model estimate (RSE%)” value ([4]; covariate coefficient of body weight on Vp/F) of the same compound?
Answer: 1.15 (22.5)

Question: What about the “Food_Tlag1, final model estimate (RSE%)” value ([4]; covariate coefficient of fed state on Tlag1) of the same compound?
Answer: 0.73 (18.2)

Question: What about the “Food_ka1, final model estimate (RSE%)” value ([4]; covariate coefficient of fed state on ka1) of the same compound?
Answer: −2.04 (8)

Question: What about the “Food_ka2, final model estimate (RSE%)” value ([4]; covariate coefficient of fed state on ka2) of the same compound?
Answer: −1.08 (19.9)

Question: And the “reduction of ka1 by food” value ([4]; fed vs fasted, final model)?
Answer: 87%

Question: What about the “reduction of ka2 by food” value ([4]; fed vs fasted, final model) of the same compound?
Answer: 66%

Question: What about the “ka1, final model estimate (RSE%)” value ([4]; first-order absorption rate constant of first depot, fasted state) of the same compound?
Answer: 4.02 (11.4) h^−1

Question: What about the “ka2, final model estimate (RSE%)” value ([4]; first-order absorption rate constant of second depot, fasted state) of the same compound?
Answer: 4.34 (15.6) h^−1

Question: And the “F1, final model estimate (RSE%)” value ([4]; fraction of absorbed febuxostat from first depot)?
Answer: 0.51 (3.7)

Question: What about the “Q/F, final model estimate (RSE%)” value ([4]; in vivo) of the same compound?
Answer: 1.93 (4.25) L∙h^−1

Question: And the “Tlag1, final model estimate (RSE%)” value ([4]; lag time of first depot, fasted state)?
Answer: 0.22 (8.93) h

Question: What about the “Tlag2, final model estimate (RSE%)” value ([4]; lag time of second depot) of the same compound?
Answer: 0.92 (7.63) h

Question: And the “Cmax (mean ± SD)” value ([5]; 20 mg single oral dose, fasting (n=36), plasma)?
Answer: 1091 ± 301.0 ng/mL

Question: What about the “subjects whose concentration-time curves displayed multiple peaks” value ([5]; 20 mg, may be overestimated) of the same compound?
Answer: approximately 75.0%

Question: What about the “Tmax (median, range)” value ([5]; 80 mg single oral dose, fed (n=30), plasma) of the same compound?
Answer: 1.75 (0.75, 4.00) h

Question: And the “subjects whose concentration-time curves displayed multiple peaks” value ([5]; 80 mg, may be overestimated)?
Answer: ~80.6%

Question: And the “curves showing multiple peaks” value ([5]; fed study, may be overestimated)?
Answer: about 40%

Question: What about the Tmax ([5]; human, plasma, po, 20 mg) of the same compound?
Answer: 1.25 h

Question: And the solubility in methanol ([6]; methanol)?
Answer: slightly soluble

Question: And the solubility in water ([6]; water)?
Answer: practically insoluble

Question: What about the “extent of metabolism by glucuronidation” value [7] of the same compound?
Answer: up to 40%

Question: What about the “time to reach maximum plasma concentrations (Cmax)” value ([7]; oral administration, fasting condition) of the same compound?
Answer: 0.5 ~ 1.5 h

Question: What about the “CL/F estimate for healthy Australian subjects” value [8] of the same compound?
Answer: 6.91 L/h

Question: And the “CL/F reported by Rekić et al.” value [9]?
Answer: 14.58 L/h
